Results on three molecules are retold here after PMC2735501 (Journal of medicinal chemistry, 2009).

The structures appear in SMILES notation.

Assay [1] concerns cytokine production by OVA stimulated splenocytes. Nature of the assay: Mouse splenocyte cytokine assay. Format: cell-based. Particulars: for inhibiting TH2 cytokine production compared with dexamethasone (in words): IL-5, IL-13, 10 nM (Figure 9). In short, it runs like this:
(§1)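 Female Balb-C mice (6–8 weeks) were immunized s.c. weekly for four weeks with 25 µg OVA adsorbed to 1 mg alum in 200 µl PBS. Splenocytes were strained and resuspended at 1.3×10^6 cells/mL in RPMI-1640, then given test material in DMSO plus OVA. Replicate control wells held DMSO or DMSO+OVA. Supernatant cytokines were read by sandwich ELISA at 450 nm against standards in each replicate assay. Viability was checked by trypan blue count.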

The test system of another assay is IL-5 production. Put plainly: IL-5 production by OVA stimulated mouse splenocytes. It is filed as cell-based. Particulars: pure compounds or fractions. In short, it runs like this: as §1

`CC(C)C(=O)O[C@H]1[C@H](C)OC(=O)[C@@H](NC(=O)c2cccc(NC=O)c2O)[C@@H](C)OC(=O)[C@@H]1Cc1ccccc1` [compound 2]: the “inhibiting TH2 cytokine production compared with dexamethasone (in words)” value in assay [1] is listed as “as effective as dexamethasone”.

As to `CCCCCC[C@H]1C(=O)O[C@H](C)[C@H](NC(=O)c2cccc(NC=O)c2O)C(=O)O[C@@H](C)[C@@H]1OC(=O)c1ccccc1` [compound 7], the “inhibiting TH2 cytokine production compared with dexamethasone (in words)” value in assay [1] is recorded as “as effective as dexamethasone”.

Turning to `C[C@@H]1OC(=O)[C@@H](NC(=O)c2cccc(NC=O)c2O)[C@@H](C)OC(=O)[C@H](Cc2ccccc2)[C@H]1O` [compound 10], the “suppression of IL-5 production (in words)” value in the assay on IL-5 production is “low micromolar”. Also, the “suppression of cytokine production by OVA stimulated splenocytes (in words)” value in assay [1] is reported as “low micromolar”.
